Assay results from ChEMBL document CHEMBL4715773, “New Inhibitors of Indoleamine 2,3-Dioxygenase 1: Molecular Modeling Studies, Synthesis, and Biological Evaluation” (J Med Chem, 2016).
The source made the active and inactive calls. The rule behind the calls is not given here.

Key:
[1] = target: T1, Indoleamine 2,3-dioxygenase 1 (Homo sapiens, UniProt P14902); test: Inhibition of human IDO1 incubated for 60 mins in presence of L-tryptophan by HPLC analysis
Procedure, shortened: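 Recombinant human IDO1 (10 μg/mL) was assayed in 50 mM potassium phosphate pH 6.5 with 10 mM ascorbate, 10 μM methylene blue and 100 μg/mL catalase. Reaction was started with 200 μM L-Trp and run at 37 °C for 60 min. It was stopped with TCA, then held at 50 °C for 15 min to hydrolyse N-formylkynurenine. Kynurenine was measured by reversed-phase HPLC at 360 nm; triplicate determinations averaged.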
Target sequence in this assay (P14902 whole entry): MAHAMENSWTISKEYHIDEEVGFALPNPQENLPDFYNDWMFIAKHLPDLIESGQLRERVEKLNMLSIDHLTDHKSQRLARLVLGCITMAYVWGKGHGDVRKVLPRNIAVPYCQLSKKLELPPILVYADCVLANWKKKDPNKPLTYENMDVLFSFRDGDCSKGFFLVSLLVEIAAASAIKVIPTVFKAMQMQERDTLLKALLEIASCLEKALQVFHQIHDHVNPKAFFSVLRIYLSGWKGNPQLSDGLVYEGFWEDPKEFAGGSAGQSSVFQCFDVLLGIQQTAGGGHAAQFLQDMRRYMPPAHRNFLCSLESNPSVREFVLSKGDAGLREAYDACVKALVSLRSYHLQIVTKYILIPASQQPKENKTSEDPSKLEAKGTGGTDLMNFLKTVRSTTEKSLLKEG

[2] = tested on: HCT-116; test: Induction of cell death in human HCT-116 cells assessed as reduction in Bcl-xL expression at 10 uM incubated for 24 hrs by Western blot analysis; format: functional, cell-based; details: dose 20.0 µM, in the assay text read “at 20 uM” for “at 10 uM”
Procedure, shortened: (§1)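 Cells were treated 24 h with compound or DMSO, then lysed in RIPA-type buffer (50 mM Tris pH 7.4, 150 mM NaCl, 0.1% SDS, 1% deoxycholate, 1% Triton X-100, 5 mM EDTA, protease inhibitors). Protein was quantified by Bradford, run on 12% SDS-PAGE and transferred to PVDF. Blots were probed overnight at 4 °C for Mcl1, Bcl-xL (1:1000), β-catenin (1:500) and β-actin loading control (1:5000), with HRP secondary and ECL detection.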

[3] = tested on: HCT-116; test: Growth inhibition of human HCT116 cells incubated for 24 hrs by MTT assay; format: functional, cell-based
Procedure, shortened: (§2)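 Cells grown in DMEM (4.5 g/L glucose) with 10% FBS, penicillin/streptomycin and 2 mM glutamine, seeded and allowed 24 h to attach, then exposed 24 h to compound. The range was 5–80 μM or 2.5–80 μM. MTT (500 μM in PBS) was added for 3 h at 37 °C in the dark. Formazan was dissolved in propan-2-ol/0.04 N HCl and read at 550 nm. Viability is given as % of 0.1% DMSO control; three independent experiments in triplicate.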

[4] = target: T1, Indoleamine 2,3-dioxygenase 1; test: Inhibition of human IDO1 at 100 uM incubated for 60 mins in presence of L-tryptophan by HPLC analysis relative to control
Target sequence in this assay (P14902 whole entry, looked up): as the sequence (P14902 whole entry) above

[5] = tested on: HT-29; test: Induction of cell death in human HT-29 cells assessed as reduction in Mcl1 expression at 10 uM incubated for 24 hrs by Western blot analysis
[6] = tested on: HCT-116; test: Growth inhibition of human HCT116 cells assessed as cell viability at 20 uM incubated for 24 hrs by MTT assay; format: functional; details: read-out: Activity; procedure, shortened: as §2
[7] = tested on: HT-29; test: Reversible induction of cell cycle arrest in human HT-29 cells assessed as increase of accumulation at G2/M phase at 20 uM incubated for 24 hrs and harvested after further 24 hrs recovery in drug-free medium by […] staining based flow cytometry; format: functional
Procedure, shortened: (§3)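 Cells were exposed 24 h to 20, 10 or 2.5 μM or to 0.1% DMSO, then washed into drug-free medium for a further 24 h before harvest. DNA content was measured by propidium iodide flow cytometry on at least 10000 cells per sample. G2/M and other phase fractions are given as fold change versus DMSO, as mean ± SD of three independent experiments.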

[8] = tested on: HT-29; test: Growth inhibition of human HT-29 cells incubated for 24 hrs by MTT assay; format: functional, cell-based; procedure, shortened: as §2
[9] = tested on: HCT-116; test: Induction of cell cycle arrest in human HCT116 cells assessed as increase of accumulation at G2/M phase at 20 uM incubated for 24 hrs by […] staining based flow cytometry; format: functional
Procedure, shortened: (§4)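 Cells in DMEM/10% FBS were treated 24 h at 20, 10 or 2.5 μM alongside a 0.1% DMSO vehicle, then stained with propidium iodide for DNA content by flow cytometry, acquiring at least 10000 cells per sample. G0/G1, S and G2/M fractions are expressed as fold change versus DMSO. Values are mean ± SD of three independent experiments.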

[10] = tested on: HCT-116; test: Induction of cell death in human HCT-116 cells assessed as reduction in Mcl1 expression at 10 uM incubated for 24 hrs by Western blot analysis; format: functional, cell-based; details: dose 20.0 µM, in the assay text read “at 20 uM” for “at 10 uM”; procedure, shortened: as §1
[11] = tested on: HCT-116; test: Reversible induction of cell cycle arrest in human HCT-116 cells assessed as increase of accumulation at G2/M phase at 10 uM incubated for 24 hrs and harvested after further 24 hrs recovery in drug-free medium by […] staining based flow cytometry; format: functional; procedure, shortened: as §3
[12] = tested on: HT-29; test: Induction of cell death in human HT-29 cells assessed as reduction in beta-catenin expression at 10 uM incubated for 24 hrs by Western blot analysis
[13] = tested on: HT-29; test: Induction of cell death in human HT-29 cells assessed as reduction in Bcl-xL expression at 10 uM incubated for 24 hrs by Western blot analysis
[14] = tested on: HT-29; test: Induction of cell cycle arrest in human HT-29 cells assessed as increase of accumulation at G2/M phase at 20 uM incubated for 24 hrs by […] staining based flow cytometry; format: functional; details: dose 10.0 µM, in the assay text read “at 10 uM” for “at 20 uM”; procedure, shortened: as §4
[15] = tested on: HCT-116; test: Induction of cell death in human HCT-116 cells assessed as reduction in beta-catenin expression at 10 uM incubated for 24 hrs by Western blot analysis; format: functional, cell-based; details: dose 20.0 µM, in the assay text read “at 20 uM” for “at 10 uM”; procedure, shortened: as §1
[16] = tested on: HT-29; test: Growth inhibition of human HT-29 cells assessed as cell viability at 10 uM incubated for 24 hrs by MTT assay; format: functional; details: read-out: Activity; procedure, shortened: as §2
[17] = tested on: HT-29; test: Induction of cell death in human HT-29 cells assessed as reduction in Mcl1 expression at 2.5 uM incubated for 24 hrs by Western blot analysis; format: functional, cell-based; procedure, shortened: as §1
[18] = tested on: HT-29; test: Induction of cell death in human HT-29 cells assessed as reduction in Bcl-xL expression at 2.5 uM incubated for 24 hrs by Western blot analysis; format: functional, cell-based; procedure, shortened: as §1
[19] = tested on: HCT-116; test: Growth inhibition of human HCT116 cells assessed as cell viability at 10 uM incubated for 24 hrs by MTT assay; format: functional; details: read-out: Activity; procedure, shortened: as §2
[20] = tested on: HT-29; test: Induction of cell death in human HT-29 cells assessed as reduction in Mcl1 expression at 10 uM incubated for 24 hrs by Western blot analysis; format: functional, cell-based; details: dose 2.5 µM, in the assay text read “at 2.5 uM” for “at 10 uM”; procedure, shortened: as §1
[21] = tested on: HT-29; test: Induction of cell death in human HT-29 cells assessed as reduction in beta-catenin expression at 10 uM incubated for 24 hrs by Western blot analysis; format: functional, cell-based; details: dose 2.5 µM, in the assay text read “at 2.5 uM” for “at 10 uM”; procedure, shortened: as §1
[22] = tested on: HT-29; test: Induction of cell cycle arrest in human HT-29 cells assessed as increase of accumulation at G2/M phase at 2.5 uM incubated for 24 hrs by […] staining based flow cytometry; format: functional; procedure, shortened: as §4
[23] = tested on: HCT-116; test: Reversible induction of cell cycle arrest in human HCT-116 cells assessed as increase of accumulation at G2/M phase at 2.5 uM incubated for 24 hrs and harvested after further 24 hrs recovery in drug-free medium by […] staining based flow cytometry; format: functional; procedure, shortened: as §3
[24] = tested on: HT-29; test: Induction of cell death in human HT-29 cells assessed as reduction in beta-catenin expression at 2.5 uM incubated for 24 hrs by Western blot analysis; format: functional, cell-based; procedure, shortened: as §1
[25] = tested on: HT-29; test: Growth inhibition of human HT-29 cells assessed as cell viability at 2.5 uM incubated for 24 hrs by MTT assay; format: functional; details: read-out: Activity; procedure, shortened: as §2
[26] = tested on: HCT-116; test: Induction of cell cycle arrest in human HCT116 cells assessed as increase of accumulation at G2/M phase at 10 uM incubated for 24 hrs by […] staining based flow cytometry; format: functional; procedure, shortened: as §4
[27] = tested on: HT-29; test: Induction of cell death in human HT-29 cells assessed as reduction in Bcl-xL expression at 10 uM incubated for 24 hrs by Western blot analysis; format: functional, cell-based; details: dose 2.5 µM, in the assay text read “at 2.5 uM” for “at 10 uM”; procedure, shortened: as §1
[28] = tested on: HT-29; test: Reversible induction of cell cycle arrest in human HT-29 cells assessed as increase of accumulation at G2/M phase at 10 uM incubated for 24 hrs and harvested after further 24 hrs recovery in drug-free medium by […] staining based flow cytometry; format: functional; procedure, shortened: as §3

Compound: Cc1ccccc1Sc1c[nH]c2ccc(Cl)cc12
- IC50 [1]: 21 µM

Compound: COc1cc(OC)cc(Sc2c[nH]c3cccc(Cl)c23)c1
- IC50 [1]: 52 µM

Compound: COc1cc(OC)cc(Sc2c(C)[nH]c3ccc(Cl)cc23)c1
- IC50 [1]: 45 µM

Compound: COc1cc(OC)cc(Sc2c[nH]c3c(Cl)cccc23)c1
- IC50 [1]: > 200 µM

Compound: Cc1cc(C)cc(Sc2c[nH]c3ccc(Cl)cc23)c1
- IC50 [1]: 20 µM

Compound: Clc1ccc2[nH]cc(Sc3ccccc3)c2c1
- IC50 [1]: > 200 µM

Compound: COc1ccccc1Cc1c[nH]c2ccc(Cl)cc12
- IC50 [1]: 63 µM

Compound: CCOc1ccc2[nH]cc(Sc3ccccc3OC)c2c1
- IC50 [1]: > 200 µM

Compound: COc1cc(OC)cc(Sc2c[nH]c3ccccc23)c1
- IC50 [1]: 25 µM

Compound: COc1ccc(Sc2c[nH]c3ccc(Cl)cc23)cc1
- IC50 [1]: 16 µM

Compound: COc1ccccc1S(=O)(=O)c1c[nH]c2ccc(Cl)cc12
- IC50 [1]: > 200 µM

Compound: COc1cc(Sc2c[nH]c3ccc(Cl)cc23)cc(OC)c1OC
- IC50 [1]: 40 µM

Compound: COc1cc(OC)cc(Sc2c[nH]c3ncccc23)c1
- IC50 [1]: > 200 µM

Compound: COc1ccccc1Sc1c[nH]c2ccc(I)cc12
- IC50 [1]: 45 µM

Compound: COc1ccc(Sc2c[nH]c3ccc(Cl)cc23)c(OC)c1
- IC50 [1]: > 50 µM

Compound: Cc1ccc(Sc2c[nH]c3ccc(Cl)cc23)cc1
- IC50 [1]: > 200 µM

Compound: COc1ccccc1Sc1c[nH]c2ccc(Cl)cc12
- Activity [2]: Active
- growth inhibition (GI) [3]: Dose-dependent effect
- inhibition [4]: 80%
- Activity [5]: Active
- viability at 20 µM [6]: 40%
- Activity [7]: Active
- IC50 [1]: 17.5 µM
- growth inhibition (GI) [8]: Dose-dependent effect
- Activity [9]: Active
- Activity [10]: Active
- Activity [11]: Active
- Activity [12]: Active
- Activity [13]: Active
- Activity [14]: Active
- Activity [15]: Active
- viability at 10 µM [16]: 40%

Compound: COc1ccccc1Sc1c[nH]c2ccc(F)cc12
- IC50 [1]: 32 µM

Compound: COC(=O)c1[nH]c2ccc(Cl)cc2c1Sc1ccccc1OC
- IC50 [1]: > 200 µM

Compound: COc1cc(OC)cc(Sc2c[nH]c3c(Cl)c(Cl)ccc23)c1
- IC50 [1]: 90 µM

Compound: COc1ccccc1Sc1c[nH]c2ccc(Br)cc12
- IC50 [1]: 24 µM

Compound: COc1ccccc1C(=O)c1c[nH]c2ccc(Cl)cc12
- IC50 [1]: > 200 µM

Compound: COc1cc(OC)cc(Sc2c[nH]c3cc(Cl)ccc23)c1
- IC50 [1]: 15 µM

Compound: Cc1cccc(Sc2c[nH]c3ccc(Cl)cc23)c1
- IC50 [1]: 100 µM

Compound: COc1cccc(Sc2c[nH]c3ccc(Cl)cc23)c1
- IC50 [1]: 21 µM

Compound: COc1cc(OC)cc(Sc2c[nH]c3ccc(Cl)cc23)c1
- Activity [17]: Active
- Activity [18]: Active
- growth inhibition (GI) [3]: Dose-dependent effect
- viability at 10 µM [19]: 40%
- IC50 [1]: 7 µM
- growth inhibition (GI) [8]: Dose-dependent effect
- Activity [20]: Active
- Activity [21]: Active
- Activity [22]: Active
- Activity [23]: Active
- Activity [24]: Active
- viability at 2.5 µM [25]: 40%
- Activity [26]: Active
- Activity [27]: Active
- Activity [28]: Active
